MEKK3 PB1 HTS: modulators (inhibitors or enhancers) of MEK5 binding to human MEKK3 PB1 domain; Q99759; AID 1529; bead-based flow cytometry, Alexa488-MEK5 binding to MEKK3; actives lie on both sides; 0 = blocked by unlabeled MEK5, 100 = vehicle; 290,000 compounds, 1.4% hits; binding response (% of control), % at 10 µM;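 active means binding response more than 3 SD above or below the average of its plate-row segment, actives on both sides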;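 further: Alexa488 bead fluorescence after subtracting the streptavidin-only scavenger bead signal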
Apaf1 inhib: inhibitors of human Apaf-1 apoptosome. O14727. reconstituted apoptosome caspase-3 activity, DEVD-Rh110 fluorescence. inhibition, % at 20 µM. 330,000 compounds, 0.71% hits. AID 489030; active means inhibition of at least 40% at 20 µM;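 further: plate controls were DMSO wells for no effect and DEVD-CHO caspase inhibitor wells for full effect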
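System: reconstituted apoptosome with Apaf-1, cytochrome c, caspase-9, procaspase-3, dATP; Signal: Rh110 fluorescence intensity; Schedule: 30 min compound preincubation, 50 min activation, room temperature; Reagent: cytochrome c trigger plus (Z-DEVD)2-Rh110 caspase-3 substrate.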
MEKK2mut PB1 HTS: signal of MEK5 binding to mutant human MEKK2 PB1 domain; bead flow cytometry, Alexa488-MEK5 binding to MEKK2 mutant; percent response, % at 10 µM; 290,000 compounds, 0.35% hits; AID 1530; in the data active means percent response above about 24%, passing the limit was not always enough
MEKK2wt PB1 HTS: raises or lowers MEK5 binding to wildtype human MEKK2 PB1 domain. Q9Y2U5. bead flow cytometry, Alexa488-MEK5 binding to MEKK2 WT; actives lie on both sides. binding response (% of control), % at 10 µM. 290,000 compounds, 1.1% hits. AID 1531; in the data active means binding response below about 67% or above about 130%
UBC13 inh: human UBC13 polyubiquitination inhibition. inhibition, % at 20 µM. 330,000 compounds, 0.47% hits. UBC13 polyubiquitin chain formation, TR-FRET; in the data active means inhibition above about 45%, passing the limit was not always enough
Target sequence (P61088 whole entry, looked up): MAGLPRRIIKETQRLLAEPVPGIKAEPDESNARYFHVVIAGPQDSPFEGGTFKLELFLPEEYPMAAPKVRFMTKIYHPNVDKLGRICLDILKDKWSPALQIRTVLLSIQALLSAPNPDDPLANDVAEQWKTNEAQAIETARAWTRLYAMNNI
MEKK2wt confirm: raises or lowers MEK5 binding to wildtype human MEKK2, retest; binding response (% of control), % at 10 µM; 5,900 compounds, 2.4% hits; AID 1892; bead flow cytometry, Alexa488-MEK5 binding to MEKK2 WT; actives lie on both sides; shares compounds with MEKK3 PB1 HTS; in the data active means binding response below about 16% or above about 210%; inactive means in between
MEKK2mut-MEK5: signal of MEK5 binding to mutant human MEKK2, retest. 5,900 compounds, 2% hits. bead flow cytometry, Alexa488-MEK5 binding to MEKK2 mutant. percent response, % at 10 µM. AID 1893. shares compounds with MEKK3 PB1 HTS; in the data active means percent response mostly above about 71%, no sharp cut-off; inactive means mostly below about 38%;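 further: higher means compound restores mutant binding toward wildtype level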
MEKK3 confirm: MEKK3-MEK5 PB1 inhibition, single concentration confirmation; shares compounds with MEKK3 PB1 HTS; bead flow cytometry, Alexa488-MEK5 binding to MEKK3; stronger effect = lower value; binding response (% of control), % at 10 µM; 5,900 compounds, 1.8% hits; AID 1894;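 active means binding response below 72% of control, or above a set upper limit, though filed actives all read lower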;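 further: 100% = DMSO only wells and 0% = binding blocked by excess unlabeled MEK5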
Casp3 counter: inhibits human caspase-3 in UBC13 counter-screen; shares compounds with UBC13 inh; Recombinant caspase-3, Caspase-Glo 3/7 luminescence, 60 min; inhibition, % at 20 µM; 1,400 compounds, 4% hits; AID 488856;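 active means mean inhibition across replicates above about 26%, limit read from the data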;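 further: plate controls were DMSO with caspase-3 for no effect and DMSO wells lacking enzyme for full effect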
Target sequence (P42574 whole entry, looked up): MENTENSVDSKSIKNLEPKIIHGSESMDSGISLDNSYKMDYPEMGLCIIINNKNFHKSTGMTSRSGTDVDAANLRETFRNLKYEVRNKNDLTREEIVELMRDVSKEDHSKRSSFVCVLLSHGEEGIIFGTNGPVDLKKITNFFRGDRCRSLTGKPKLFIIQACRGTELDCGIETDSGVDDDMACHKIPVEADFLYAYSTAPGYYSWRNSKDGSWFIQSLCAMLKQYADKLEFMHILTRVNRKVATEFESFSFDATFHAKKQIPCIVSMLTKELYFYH
UBC13 confirm: confirmation of human UBC13 polyubiquitin inhibitors; shares compounds with UBC13 inh; inhibition, % at 10 µM; 1,400 compounds, 68% hits; AID 488859; UBC13 polyubiquitination, TR-FRET, biochemical; in the data active means inhibition above about 45%
The depositor's hits bear a star; / = not tested or not shown. An excerpt weighted towards active compounds, which were near 2.9% of everything screened.

SMILES	MEKK3 PB1 HTS	Apaf1 inhib	MEKK2mut PB1 HTS	MEKK2wt PB1 HTS	UBC13 inh	MEKK2wt confirm	MEKK2mut-MEK5	MEKK3 confirm	Casp3 counter	UBC13 confirm
CCOc1ccc(S(=O)(=O)N(C)c2ccc(OCC(=O)Nc3nc(-c4cc(OC)ccc4OC)cs3)cc2)cc1	99.0	8.2	10.0	114.0	-9.1	/	/	/	/	/
Cc1ccc(S(=O)(=O)N2CCOCC2)cc1NC(=O)COC(=O)c1ccc(OCc2c(C)noc2C)cc1	96.0	16.1	-2.0	99.0	-6.6	/	/	/	/	/
CCOc1cc(CNCC(C)C)cc(Cl)c1OCc1ccccc1	110.0	0.4	2.0	121.0	14.5	/	/	/	/	/
COc1ccc(C2=COc3ccccc3C(=O)N2)cc1	98.0	-8.8	-6.0	89.0	3.7	/	/	/	/	/
CCOc1ccc(NC(=S)N2CCN(S(C)(=O)=O)CC2)cc1	101.0	-12.4	0.0	103.0	8.6	/	/	/	/	/
COc1ccc(Cn2cc3c(-c4ccc(F)cc4)nnc-3c3cc(OC)c(OC)cc32)cc1	118.0	34.5	57.0*	188.0*	87.3*	208.0*	81.0*	109.0	-2.3	39.2
CCOC(=O)c1sc(Nc2ccccc2Cl)nc1C	102.0	18.9	1.0	106.0	13.0	/	/	/	/	/
O=C(CCCc1nc(-c2ccccc2)no1)NC1CCCCC1	98.0	-1.4	-2.0	96.0	7.9	/	/	/	/	/
CN1CCc2c(sc3c2C(=O)NC(c2cn(Cc4ccccc4)c4ccccc24)N3)C1 (centres undefined)	92.0	17.0	66.0*	182.0*	50.6*	240.0*	107.0*	109.0	-1.7	64.3*
O=C(O)CN1CCN(Cc2ccc(Cl)cc2)C1=O	96.0	-10.2	-3.0	97.0	-4.2	/	/	/	/	/
O=c1sc2ccccc2c(N2CCCCC2)c1[N+](=O)[O-]	102.0	1.7	8.0	102.0	-10.6	/	/	/	/	/
CN(C)CCCN(C(=O)c1ccc(C(=O)c2ccccc2)cc1)c1nc2cc3c(cc2s1)OCCO3	107.0	16.7	27.0*	166.0*	92.0*	155.0	23.0	107.0	4.9	111.5*
CS(=O)(=O)N1N=C(c2cccs2)CC1c1ccc(Cl)o1 (centres undefined)	93.0	-1.9	-13.0	79.0	-4.4	/	/	/	/	/
CCc1ccc(Nc2n[n+](-c3ccccc3)c(-c3cc(OC)c(OC)cc3Br)s2)cc1	112.0	11.2	77.0*	194.0*	52.5*	225.0*	75.0*	109.0	-5.0	12.1
COc1cccc(NC(=O)COc2ccc(C(=O)N3CCN(C)CC3)cc2)c1	101.0	5.3	1.0	102.0	1.0	/	/	/	/	/
CC(=O)C1=C(C)Nc2ncnn2C1c1cccc(Br)c1 (centres undefined)	99.0	2.9	8.0	97.0	0.5	/	/	/	/	/
CCOc1cc(/C=N/NC(=O)CCCC(=O)NC2CCCCC2)ccc1O	101.0	-12.3	-2.0	100.0	5.0	/	/	/	/	/
CCN(C(=O)COC(=O)c1cncc(Br)c1)C1CCS(=O)(=O)C1 (centres undefined)	96.0	-4.2	-16.0	83.0	9.1	/	/	/	/	/
COc1ccccc1N(CC(=O)NC1CCCC1)C(=O)CCCC(=O)Nc1ccccn1	102.0	2.6	-2.0	101.0	-2.7	/	/	/	/	/
CCCCCN=C(N)N/N=C/c1c[nH]c2ccc(OC)cc12	117.0	78.2*	40.0*	263.0*	107.1*	181.0	46.0	110.0	-4.8	111.1*
CCOc1cc(C2C(C#N)=C(N)Oc3n[nH]c(-c4ccccc4)c32)ccc1O (centres undefined)	125.0*	11.9	8.0	113.0	83.0*	99.0	-4.0	101.0	2.8	99.6*
COc1cc2c3nnc(-c4ccc(F)cc4)c-3cn(Cc3ccc(F)cc3)c2cc1OC	91.0	26.3	36.0*	193.0*	65.4*	190.0	57.0	100.0	-4.1	41.0
CCOC(=O)c1nc(C)nc(Sc2n[nH]c(-c3cc(C(F)(F)F)cc(C(F)(F)F)c3)n2)c1C	98.0	12.7	-8.0	103.0	-8.2	/	/	/	/	/
COc1cc2c3nnc(-c4ccc(F)cc4)c-3cn(Cc3ccccc3)c2cc1OC	111.0	32.1	46.0*	178.0*	82.4*	187.0	47.0	102.0	-2.1	50.4*
CNCCC(Oc1ccc(C(F)(F)F)cc1)c1ccccc1 (centres undefined)	114.0	29.4	12.0	139.0*	49.8*	115.0	5.0	102.0	-5.5	36.3
SMILES	MEKK3 PB1 HTS	Apaf1 inhib	MEKK2mut PB1 HTS	MEKK2wt PB1 HTS	UBC13 inh	MEKK2wt confirm	MEKK2mut-MEK5	MEKK3 confirm	Casp3 counter	UBC13 confirm
CCN(Cc1ccccc1)S(=O)(=O)c1ccc(C(=O)N(CCCN(C)C)c2nc3cc4c(cc3s2)OCO4)cc1	107.0	23.2	39.0*	202.0*	64.3*	203.0	56.0	106.0	-3.4	104.4*
Cc1ccc2nc(N(CCCN(C)C)C(=O)c3sc4ccccc4c3Cl)sc2c1	133.0*	3.2	9.0	155.0*	49.2*	184.0	54.0	109.0	-3.8	63.9*
CC[n+]1c(/C=C/N(C)c2ccccc2)n(-c2ccccc2)c2ccc(-c3nc4ccccc4s3)cc21	112.0	81.7*	140.0*	328.0*	83.7*	262.0*	117.0*	115.0	0.7	98.0*
COc1ccc2sc(-c3ccccc3OC)c(-c3ccc(OCCN4CCOCC4)cc3)c2c1	/	28.4	/	/	/	/	/	/	/	/
CCc1ccc(Nc2n[n+](-c3ccccc3)c(/C=C/c3ccccc3)s2)cc1	108.0	17.9	25.0*	189.0*	69.9*	178.0	49.0	102.0	3.8	24.0
O=C(CSc1ccccc1[N+](=O)[O-])NC1CCS(=O)(=O)C1 (centres undefined)	106.0	-7.9	2.0	103.0	-2.6	/	/	/	/	/
COc1cccc(-c2ccc(NC(=O)C3CCCN(Cc4cnn(C)c4)C3)cc2)c1 (centres undefined)	100.0	19.8	11.0	132.0	7.1	/	/	/	/	/
COc1ccc(C)cc1Nc1n[n+](-c2ccccc2)c(-c2ccc(OC)c(OC)c2OC)s1	94.0	17.5	12.0	149.0*	47.9*	144.0	26.0	106.0	-4.1	30.5
COc1cccc2cc(C(=O)NCC3CCCO3)c(=O)oc12 (centres undefined)	/	-5.0	/	/	0.6	/	/	/	/	/
